The source made the active and inactive calls. The rule behind the calls is not given here.
Experiments:
[1] = AUC (0 to t) in ICR mouse at 5 mg/kg, iv; format: ADME, organism-based; parameters: dose 5 mg/kg, route intravenous; settings: plasma
Summary of the method: (§1)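 ICR mice given drug intravenously at 5 mg/kg or orally at 10 mg/kg. Parameters are taken from the plasma concentration–time profile: AUC(0–t), AUC(0–∞), MRT, Cmax and bioavailability.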

[2] = AUC (0 to infinity) in ICR mouse at 5 mg/kg, iv; format: ADME, organism-based; parameters: time infinity, dose 5 mg/kg, route intravenous; settings: plasma; summary of the method: as §1
[3] = Mean residence time (0 to infinity) in ICR mouse at 5 mg/kg, iv; format: ADME, organism-based; parameters: dose 5 mg/kg, route intravenous; settings: in vivo; summary of the method: as §1
[4] = Cmax in ICR mouse at 5 mg/kg, iv; format: ADME, organism-based; parameters: dose 5 mg/kg, route intravenous; settings: in vivo; summary of the method: as §1
[5] = AUC (0 to t) in ICR mouse at 10 mg/kg, po; format: ADME, organism-based; parameters: dose 10 mg/kg, route oral; settings: plasma; summary of the method: as §1
[6] = AUC (0 to infinity) in ICR mouse at 10 mg/kg, po; format: ADME, organism-based; parameters: time infinity, dose 10 mg/kg, route oral; settings: plasma; summary of the method: as §1
[7] = Mean residence time (0 to infinity) in ICR mouse at 10 mg/kg, po; format: ADME, organism-based; parameters: dose 10 mg/kg, route oral; settings: in vivo; summary of the method: as §1
[8] = Tmax in ICR mouse at 10 mg/kg, po; format: ADME, organism-based; parameters: dose 10 mg/kg, route oral; settings: in vivo
[9] = Cmax in ICR mouse at 10 mg/kg, po; format: ADME, organism-based; parameters: dose 10 mg/kg, route oral; settings: in vivo; summary of the method: as §1
[10] = Oral bioavailability ICR mouse at 10 mg/kg; format: ADME, organism-based; settings: in vivo; summary of the method: as §1
Rattus norvegicus [11] = experiment: Antiinflammatory activity in Wistar albino rat assessed as inhibition of carrageenan-induced paw edema at 30 mg/kg intragastrically administered 1 hr before carrageenan challenge measured after 1 to 24 hrs post carrageenan challenge by plethysmometer; format: functional, organism-based
Summary of the method: (§2)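 Male Wistar albino rats, 140–160 g, eight per group, dosed i.g. as a suspension in 0.5% CMC; controls get 0.5% CMC only. 1 h later, 0.1 ml of 0.1% carrageenan in 0.9% NaCl is injected into the sub-plantar region of the right hind paw. Paw volume is read by plethysmometer hourly to 6 h and at 24 h. Inhibition (%) = (Vc − Vt)/Vc × 100 on mean volume increase; mean ± SEM.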

Rattus norvegicus [12] = experiment: Antiinflammatory activity in Wistar albino rat assessed as inhibition of carrageenan-induced paw edema at 33.6 mg/kg, ig administered 1 hr before carrageenan challenge measured after 1 to 24 hrs post carrageenan challenge by plethysmometer; format: functional, organism-based; summary of the method: as §2
[13] = Plasma concentration in ICR mouse at 5 mg/kg, iv after 0.083 hrs by HPLC/MS/MS analysis; format: ADME, organism-based; parameters: dose 5 mg/kg, route intravenous
[14] = Plasma concentration in ICR mouse at 5 mg/kg, iv after 0.25 hrs by HPLC/MS/MS analysis; format: ADME, organism-based; parameters: dose 5 mg/kg, route intravenous
[15] = Plasma concentration in ICR mouse at 5 mg/kg, iv after 0.5 hrs by HPLC/MS/MS analysis; format: ADME, organism-based; parameters: dose 5 mg/kg, route intravenous
[16] = Plasma concentration in ICR mouse at 5 mg/kg, iv after 1 hr by HPLC/MS/MS analysis; format: ADME, organism-based; parameters: dose 5 mg/kg, route intravenous
[17] = Plasma concentration in ICR mouse at 5 mg/kg, iv after 2 hrs by HPLC/MS/MS analysis; format: ADME, organism-based; parameters: dose 5 mg/kg, route intravenous
[18] = Plasma concentration in ICR mouse at 5 mg/kg, iv after 4 hrs by HPLC/MS/MS analysis; format: ADME, organism-based; parameters: dose 5 mg/kg, route intravenous
[19] = Plasma concentration in ICR mouse at 5 mg/kg, iv after 6 hrs by HPLC/MS/MS analysis; format: ADME, organism-based; parameters: dose 5 mg/kg, route intravenous
[20] = Plasma concentration in ICR mouse at 5 mg/kg, iv after 8 hrs by HPLC/MS/MS analysis; format: ADME, organism-based; parameters: dose 5 mg/kg, route intravenous
[21] = Plasma concentration in ICR mouse at 10 mg/kg, po after 0.083 hrs by HPLC/MS/MS analysis; format: ADME, organism-based; parameters: dose 10 mg/kg, route oral
[22] = Plasma concentration in ICR mouse at 10 mg/kg, po after 0.5 hrs by HPLC/MS/MS analysis; format: ADME, organism-based; parameters: dose 10 mg/kg, route oral
[23] = Plasma concentration in ICR mouse at 10 mg/kg, po after 1 hr by HPLC/MS/MS analysis; format: ADME, organism-based; parameters: dose 10 mg/kg, route oral
[24] = Plasma concentration in ICR mouse at 10 mg/kg, po after 2 hrs by HPLC/MS/MS analysis; format: ADME, organism-based; parameters: dose 10 mg/kg, route oral
[25] = Plasma concentration in ICR mouse at 10 mg/kg, po after 4 hrs by HPLC/MS/MS analysis; format: ADME, organism-based; parameters: dose 10 mg/kg, route oral
[26] = Plasma concentration in ICR mouse at 10 mg/kg, po after 6 hrs by HPLC/MS/MS analysis; format: ADME, organism-based; parameters: dose 10 mg/kg, route oral
[27] = Plasma concentration in ICR mouse at 10 mg/kg, po after 8 hrs by HPLC/MS/MS analysis; format: ADME, organism-based; parameters: dose 10 mg/kg, route oral
[28] = Drug level in ICR mouse brain at 5 mg/kg, iv after 0.25 hrs by HPLC/MS/MS analysis; format: ADME, organism-based; parameters: dose 5 mg/kg, route intravenous; settings: read-out: Drug uptake
[29] = Drug level in ICR mouse brain at 5 mg/kg, iv after 0.5 hrs by HPLC/MS/MS analysis; format: ADME, organism-based; parameters: dose 5 mg/kg, route intravenous; settings: read-out: Drug uptake
[30] = Drug level in ICR mouse brain at 5 mg/kg, iv after 1 hr by HPLC/MS/MS analysis; format: ADME, organism-based; parameters: dose 5 mg/kg, route intravenous; settings: read-out: Drug uptake
[31] = Drug level in ICR mouse brain at 5 mg/kg, iv after 2 hrs by HPLC/MS/MS analysis; format: ADME, organism-based; parameters: dose 5 mg/kg, route intravenous; settings: read-out: Drug uptake
[32] = Drug level in ICR mouse brain at 10 mg/kg, po after 0.083 hrs by HPLC/MS/MS analysis; format: ADME, organism-based; parameters: dose 10 mg/kg, route oral; settings: read-out: Drug uptake
[33] = Drug level in ICR mouse brain at 10 mg/kg, po after 0.25 hrs by HPLC/MS/MS analysis; format: ADME, organism-based; parameters: dose 10 mg/kg, route oral; settings: read-out: Drug uptake
[34] = Drug level in ICR mouse brain at 10 mg/kg, po after 0.5 hrs by HPLC/MS/MS analysis; format: ADME, organism-based; parameters: dose 10 mg/kg, route oral; settings: read-out: Drug uptake
[35] = Drug level in ICR mouse brain at 10 mg/kg, po after 1 hr by HPLC/MS/MS analysis; format: ADME, organism-based; parameters: dose 10 mg/kg, route oral; settings: read-out: Drug uptake
[36] = Drug level in ICR mouse brain at 10 mg/kg, po after 2 hrs by HPLC/MS/MS analysis; format: ADME, organism-based; parameters: dose 10 mg/kg, route oral; settings: read-out: Drug uptake
[37] = Drug level in ICR mouse brain at 10 mg/kg, po after 4 hrs by HPLC/MS/MS analysis; format: ADME, organism-based; parameters: dose 10 mg/kg, route oral; settings: read-out: Drug uptake
Nucleic Acid [38] = experiment: Ratio of drug level in brain to plasma in ICR mouse at 5 mg/kg, iv after 0.083 hrs by HPLC/MS/MS analysis; format: ADME, organism-based; parameters: dose 5 mg/kg, route intravenous
Nucleic Acid [39] = experiment: Ratio of drug level in brain to plasma in ICR mouse at 5 mg/kg, iv after 0.25 hrs by HPLC/MS/MS analysis; format: ADME, organism-based; parameters: dose 5 mg/kg, route intravenous
Nucleic Acid [40] = experiment: Ratio of drug level in brain to plasma in ICR mouse at 5 mg/kg, iv after 0.5 hrs by HPLC/MS/MS analysis; format: ADME, organism-based; parameters: dose 5 mg/kg, route intravenous
Nucleic Acid [41] = experiment: Ratio of drug level in brain to plasma in ICR mouse at 5 mg/kg, iv after 2 hrs by HPLC/MS/MS analysis; format: ADME, organism-based; parameters: dose 5 mg/kg, route intravenous
Nucleic Acid [42] = experiment: Ratio of drug level in brain to plasma in ICR mouse at 10 mg/kg, po after 0.25 hrs by HPLC/MS/MS analysis; format: ADME, organism-based; parameters: dose 10 mg/kg, route oral
Nucleic Acid [43] = experiment: Ratio of drug level in brain to plasma in ICR mouse at 10 mg/kg, po after 0.5 hrs by HPLC/MS/MS analysis; format: ADME, organism-based; parameters: dose 10 mg/kg, route oral
Nucleic Acid [44] = experiment: Ratio of drug level in brain to plasma in ICR mouse at 10 mg/kg, po after 1 hr by HPLC/MS/MS analysis; format: ADME, organism-based; parameters: dose 10 mg/kg, route oral

SMILES: CC(C)Cc1ccc([C@H](CF)C(=O)O)cc1
- AUC(0-t) [1]: 23300 ng·h/mL
- AUC(0-inf) [2]: 23300 ng·h/mL
- MRT inf [3]: 49.8 min
- Cmax [4]: 31600 ng/mL
- AUC(0-t) [5]: 50200 ng·h/mL
- AUC(0-inf) [6]: 50200 ng·h/mL
- MRT inf [7]: 57 min
- Tmax [8]: 15 min
- Cmax [9]: 42100 ng/mL
- bioavailability [10]: 108%
- inhibition (Rattus norvegicus [11]): Active
- inhibition (Rattus norvegicus [12]): Active
- concentration at 0.083 h [13]: 31600 ng/mL
- concentration at 0.25 h [14]: 18000 ng/mL
- concentration at 0.5 h [15]: 13700 ng/mL
- concentration at 1 h [16]: 6160 ng/mL
- concentration at 2 h [17]: 2240 ng/mL
- concentration at 4 h [18]: 206 ng/mL
- concentration at 6 h [19]: 130 ng/mL
- concentration at 8 h [20]: 45.3 ng/mL
- concentration at 0.083 h [21]: 41800 ng/mL
- concentration at 0.5 h [22]: 28500 ng/mL
- concentration at 1 h [23]: 20900 ng/mL
- concentration at 2 h [24]: 5310 ng/mL
- concentration at 4 h [25]: 792 ng/mL
- concentration at 6 h [26]: 102 ng/mL
- concentration at 8 h [27]: 42.4 ng/mL
- concentration at 0.25 h [28]: 759 ng/g
- concentration at 0.5 h [29]: 523 ng/g
- concentration at 1 h [30]: 232 ng/g
- concentration at 2 h [31]: 64.9 ng/g
- concentration at 0.083 h [32]: 1160 ng/g
- concentration at 0.25 h [33]: 1270 ng/g
- concentration at 0.5 h [34]: 950 ng/g
- concentration at 1 h [35]: 516 ng/g
- concentration at 2 h [36]: 162 ng/g
- concentration at 4 h [37]: 24.7 ng/g
- BPR (Nucleic Acid [38]): 0.031 mL/g
- BPR (Nucleic Acid [39]): 0.042 mL/g
- BPR (Nucleic Acid [40]): 0.038 mL/g
- BPR (Nucleic Acid [41]): 0.032 mL/g
- BPR (Nucleic Acid [42]): 0.03 mL/g
- BPR (Nucleic Acid [43]): 0.035 mL/g
- BPR (Nucleic Acid [44]): 0.025 mL/g
